Source: ChEMBL document CHEMBL5390224, “Design, synthesis, and biological evaluation of a novel series of 1,2,4-oxadiazole inhibitors of SLACK potassium channels: Identification of in vitro tool VU0935685” (Bioorg Med Chem, 2023)
pIC50: −log10 of the molar value. The source made the active and inactive calls. The calls are words filed in the database; no cut-off is given here.

Experiments:
Type in all cases: cell-based
HEK293 [1] = assay: Inhibition of wild-type human SLACK expressed in HEK293 cells assessed as efficacy at 30 uM by thallium flux assay relative to control
In short: (§1)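 Stable monoclonal HEK293 lines (WT or A934T SLACK) plated 20,000 cells/well; loaded 1 h at room temperature with Thallo-AM dye, 1.25 mM probenecid, masking dye, 0.3% Pluronic F-127 in buffer with 2.7 mM RbCl, pH 7.3. Compound preincubated 120 s, then Tl2SO4 stimulus (2.5 mM); fluorescence read 120 s. Concentration–response 1.5 nM–30 μM in half-log steps, ≥3 replicate wells.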

[2] = (§2) Inhibition of wild-type human SLACK expressed in HEK293 cells by thallium flux assay; in short: as §1
HEK293 [3] = assay: Activation of wild-type human SLACK expressed in HEK293 cells assessed as efficacy at 30 uM by thallium flux assay relative to control
HEK293 [4] = assay: as §2; in short: as §1

`CCOc1ccccc1S(=O)(=O)N1CC(c2nc(-c3ccc(C(F)(F)F)cc3)no2)C1` gave an Efficacy (HEK293 [1]) of 95% and a pIC50 [2] of 5.42.

Compound `CCOc1ccccc1S(=O)(=O)N1CC(c2nc(-c3ccccc3)no2)C1` has an Efficacy (HEK293 [1]) of 51%.

Work on `O=S(=O)(c1cccn2ncnc12)N1CC(c2nc(-c3ccc(F)cc3)no2)C1` yielded an Efficacy (HEK293 [3]) of 16%.

For `CCCOc1ccccc1S(=O)(=O)N1CC(c2nc(-c3ccsc3)no2)C1`, the Efficacy (HEK293 [1]) was 87% and the pIC50 [2] was 5.59.

In the case of `CCOc1ccccc1S(=O)(=O)N1CC(c2nc(-c3nccs3)no2)C1`, the Efficacy (HEK293 [1]) was “inactive” and the inhibition (HEK293 [4]) was “inactive”.

`O=S(=O)(c1cccn2ccnc12)N1CC(c2nc(-c3ccc(F)cc3)no2)C1` showed an Efficacy (HEK293 [3]; filed as activator) of 48%.

Compound `O=S(=O)(c1cccc(F)c1)N1CC(c2nc(-c3ccsc3)no2)C1` has an Efficacy (HEK293 [3]) of 24%.

Compound `Cc1cn2cccc(S(=O)(=O)N3CC(c4nc(-c5ccc(F)cc5)no4)C3)c2n1` has an Efficacy (HEK293 [3]) of 19%.

In the case of `CCOc1ccccc1S(=O)(=O)N1CC(c2cc(-c3ccc(F)cc3)on2)C1`, the Efficacy (HEK293 [1]) was “inactive” and the inhibition (HEK293 [4]) was “inactive”.

With `CCOc1ccccc1S(=O)(=O)N1CC(c2nc(-c3cnsc3)no2)C1` the Efficacy (HEK293 [1]) was 106% and the pIC50 [2] was 5.18.

`CCCc1ccccc1S(=O)(=O)N1CC(c2nc(-c3ccsc3)no2)C1` gave an Efficacy (HEK293 [1]) of 79%.

`O=S(=O)(c1ccccc1F)N1CC(c2nc(-c3ccsc3)no2)C1` showed an Efficacy (HEK293 [3]) of 30%.

Work on `CCOc1ccccc1NC(=O)N1CC(c2nc(-c3ccsc3)no2)C1` yielded an Efficacy (HEK293 [3]) of less than 10%.

With `CCOc1ccccc1S(=O)(=O)N1CC(c2nc(-c3ccc(F)cc3)cn2C)C1` the Efficacy (HEK293 [1]) was 47%.

With `O=S(=O)(c1ccccc1OC1CCCC1)N1CC(c2nc(-c3ccc(F)cc3)no2)C1` the Efficacy (HEK293 [1]) was 93%.

In the case of `CCOc1ccccc1S(=O)(=O)N1CC(c2nc(-c3ccccc3C(F)(F)F)no2)C1`, the Efficacy (HEK293 [3]; filed as activator) was 66%.

`CCOc1ccccc1S(=O)(=O)N1CC(c2nc(-c3ccc(F)cc3)c[nH]2)C1` gave an Efficacy (HEK293 [3]) of 34%.

`CCOc1ccccc1S(=O)(=O)N1CC(c2nc(-c3cccc(OC)c3)no2)C1` showed an Efficacy (HEK293 [3]) of less than 10%.

Work on `CCOc1ccccc1S(=O)(=O)N1CC(c2nc(-c3ccco3)no2)C1` yielded an Efficacy (HEK293 [1]) of 44%.

For `CCOc1ccccc1S(=O)(=O)N1CC[C@@H](c2nc(-c3ccc(F)cc3)no2)C1`, the Efficacy (HEK293 [1]) was 31% and the pIC50 [2] was less than 5.00.

With `CCOc1ccccc1S(=O)(=O)N1CC(c2nc(-c3cccc(Cl)c3)no2)C1` the Efficacy (HEK293 [1]) was “inactive” and the inhibition (HEK293 [4]) was “inactive”.

Compound `CCOc1ccccc1S(=O)(=O)C1CN(c2nc(-c3ccc(F)cc3)no2)C1` has an Efficacy (HEK293 [1]) of 24%.

In the case of `Cc1nnc2c(S(=O)(=O)N3CC(c4nc(-c5ccc(F)cc5)no4)C3)cccn12`, the Efficacy (HEK293 [1]) was “inactive” and the inhibition (HEK293 [4]) was “inactive”.

For `CCOc1ccccc1S(=O)(=O)N1CC(c2nc(-c3cccnc3)no2)C1`, the Efficacy (HEK293 [1]) was “inactive” and the inhibition (HEK293 [4]) was “inactive”.

Compound `CCOc1ccccc1OC(=O)N1CC(c2nc(-c3ccsc3)no2)C1` has an Efficacy (HEK293 [3]; filed as activator) of 50%.

In the case of `CCOc1ccccc1S(=O)(=O)N1CC(c2nc(-c3cccc(C(F)(F)F)c3)no2)C1`, the Efficacy (HEK293 [1]) was 48%.

For `CCOc1ccccc1S(=O)(=O)[C@H]1C[C@H](c2nc(-c3ccc(F)cc3)no2)C1`, the Efficacy (HEK293 [1]) was 52%.

Work on `CCOc1ccccc1S(=O)(=O)N1CC(c2nnc(-c3ccc(F)cc3)o2)C1` yielded an Efficacy (HEK293 [3]) of less than 10%.

`O=S(=O)(c1ccccc1C(F)(F)F)N1CC(c2nc(-c3ccsc3)no2)C1` showed an Efficacy (HEK293 [3]) of 36%.

Work on `O=S(=O)(c1ccccc1N1CCCC1)N1CC(c2nc(-c3ccc(F)cc3)no2)C1` yielded an Efficacy (HEK293 [1]) of 92%.

Work on `CCOc1ccccc1S(=O)(=O)N1CC(c2nc(-c3ccc(F)cc3F)no2)C1` yielded an Efficacy (HEK293 [1]) of 93% and a pIC50 [2] of 5.19.

For `CCOc1ccccc1S(=O)(=O)N1CC(c2nc(-c3ccc(Cl)cc3F)no2)C1`, the Efficacy (HEK293 [1]) was 99% and the pIC50 [2] was 5.14.

In the case of `O=S(=O)(c1ccc(Cl)cc1)N1CC(c2nc(-c3ccsc3)no2)C1`, the Efficacy (HEK293 [1]) was “inactive” and the inhibition (HEK293 [4]) was “inactive”.

With `CCOc1ccccc1S(=O)(=O)N1CC(c2nnc(-c3ccc(F)cc3)[nH]2)C1` the Efficacy (HEK293 [3]) was 31%.

`O=S(=O)(c1ccccc1OC1COC1)N1CC(c2nc(-c3ccc(F)cc3)no2)C1` gave an Efficacy (HEK293 [3]; filed as activator) of 43%.

In the case of `Cc1ccc(S(=O)(=O)N2CC(c3nc(-c4ccsc4)no3)C2)cc1`, the Efficacy (HEK293 [1]) was “inactive” and the inhibition (HEK293 [4]) was “inactive”.

For `O=S(=O)(c1ccccc1Cl)N1CC(c2nc(-c3ccsc3)no2)C1`, the Efficacy (HEK293 [3]; filed as activator) was 47%.

`CCOc1ccccc1CC(=O)N1CC(c2nc(-c3ccsc3)no2)C1` showed an Efficacy (HEK293 [3]) of 37%.

Compound `CCOc1ccccc1CN1CC(c2nc(-c3ccsc3)no2)C1` has an Efficacy (HEK293 [3]) of 31%.

With `CCOc1ccccc1S(=O)(=O)[C@H]1C[C@@H](c2nc(-c3ccc(F)cc3)no2)C1` the Efficacy (HEK293 [1]) was “inactive” and the inhibition (HEK293 [4]) was “inactive”.
